Seven substances from ChEMBL document CHEMBL1130197, “Preparation, characterization, DNA binding, and in vitro cytotoxicity of the enantiomers of the platinum(II) complexes N-methyl-, N-ethyl- and N,N-dimethyl-(R)- and -(S)-3-aminohexahydroazepinedichloroplatinum(II)” (1997) can be followed below.

Format in all cases: functional
One experiment has as its system BL13/0. The experiment is described as follows: Concentration to inhibit growth of BL13/0 cell lines. Particulars: Homo sapiens. The gist of the method:
(§1)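 Human tumor lines grown as monolayers in RPMI 1640 with 10% FCS plus penicillin/streptomycin, at 37 °C under 7.5% CO₂, 5% O₂, 85% N₂. Cells were seeded at 5000 per well and left 24 h, then exposed for 96 h at 37 °C to complexes (saline-dissolved, final 0–200 μM). Viability was read by MTT (570 nm) or SRB (570 nm) against untreated controls, with 4 or 6 replicates. IC50 was taken from dose–response curves.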

The next experiment deals with DU-145. The experiment is described as follows: Concentration to inhibit growth of DU145 cell lines. Particulars: Homo sapiens. An outline of the steps:
as §1

Another experiment has as its system PC-9. Nature of the experiment: Concentration to inhibit growth of PC9 cell lines. Particulars: Homo sapiens. The gist of the method:
as §1

A short description of experiment [1]: Concentration to inhibit growth of PC9-cisR cell lines. The following applies: Homo sapiens; PC-9. An outline of the steps:
as §1

As for “8,8-Platinum dichloro-7-ethyl-(6S)-1,7-diazoniabicyclo[4.2.1]nonane”, the Mean IC50 in the experiment with BL13/0 stood at 19 µM; in the experiment on DU-145, 21.3 µM; with PC-9, 31 µM; in experiment [1], 79.7 µM.
Consider “8,8-Platinumdichloro-7,7-dimethyl-(6R)-1,7-diazoniabicyclo[4.2.1]nonane”, for which the Mean IC50 with BL13/0 is 7.7 µM; in the experiment on DU-145, 7.3 µM; with PC-9, 13.5 µM; in experiment [1] it was 29.3 µM.
For “8,8-Platinumdichloro-7,7-dimethyl-(6S)-1,7-diazoniabicyclo[4.2.1]nonane” the same measures were 10.2 µM, 11.5 µM, 11.8 µM and 28.7 µM.
Consider “8,8-Platinumdichloro-7-ethyl-(6R)-1,7-diazoniabicyclo[4.2.1]nonane”, for which the Mean IC50 in the experiment with BL13/0 came to 7.4 µM; in the experiment with DU-145, 9.5 µM; in the experiment on PC-9, 20 µM; in experiment [1], 44 µM.
For “8,8-Platinumdichloro-7-methyl-(6S)-1,7-diazoniabicyclo[4.2.1]nonane”, the Mean IC50 is 11.7 µM in the experiment on BL13/0, 10.1 µM in the experiment on DU-145, 13.7 µM in the experiment on PC-9 and 38.3 µM in experiment [1].
For “8,8-platinumdichloro-(6R)-1,7-diazoniabicyclo[4.2.1]nonane”, the Mean IC50 was found to be 1.3 µM with BL13/0, 2.9 µM in the experiment on DU-145, 5.9 µM in the experiment on PC-9 and 16 µM in experiment [1].
In the case of CISPLATIN, the Mean IC50 was 1.9 µM in the experiment on BL13/0, 1.8 µM with DU-145, 1.4 µM with PC-9 and 11.7 µM in experiment [1].
